High-throughput results deposited in PubChem by several laboratories.
APJ antagonist = antagonists of human apelin receptor APJ, primary screen, CHO-K1 cells, beta-arrestin complementation, luminescence; inhibition, % at 20 µM; hit rate 0.32% among 330,000; AID 2521, 2010; P35414;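 active = inhibition above about 40% at 20 µM, limit read from the data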;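 note: cells challenged with 10 nM apelin-13 agonist together with compound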
CXCR6 inh = CXCR6 receptor inhibitors, primary screen, cell-based, beta-arrestin, luminescence, CHO-K1 PathHunter, 1536-well; C-X-C chemokine receptor type 6 (Homo sapiens), O00574; hit rate 0.36% among 360,000; inhibition, % at 20 µM; AID 602244, 2012; in the data active = inhibition above about 34%, passing the limit was not always enough;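 note: antagonist mode with CXCL16 agonist at 10 nM final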
EBI2 antag = EBI2 receptor antagonists, beta-arrestin recruitment, primary screen, cell-based, luminescence, 7a,25-OHC stimulation, uHTS; G-protein coupled receptor 183 (Homo sapiens), P32249; 7a,25-OHC stimulated; inhibition, % at 5 µM; hit rate 0.81% among 360,000; in the data active = inhibition above about 38%;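 note: enzyme fragment complementation signal reports receptor beta-arrestin coupling in cells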
Target sequence (P32249 whole entry, looked up, the tested form may be a part): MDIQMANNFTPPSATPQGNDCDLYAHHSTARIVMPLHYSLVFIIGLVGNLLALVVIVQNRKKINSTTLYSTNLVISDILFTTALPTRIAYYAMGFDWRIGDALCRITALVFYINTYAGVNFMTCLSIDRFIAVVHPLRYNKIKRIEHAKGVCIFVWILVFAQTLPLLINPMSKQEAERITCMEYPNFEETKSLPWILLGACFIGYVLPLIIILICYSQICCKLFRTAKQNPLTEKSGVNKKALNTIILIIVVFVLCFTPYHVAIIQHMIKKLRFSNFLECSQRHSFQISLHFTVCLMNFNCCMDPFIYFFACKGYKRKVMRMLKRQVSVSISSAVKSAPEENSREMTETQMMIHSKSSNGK
m5-HT2A agonist = mouse Htr2a agonists via beta-arrestin recruitment, primary screen, cell-based, luminescence. 5-hydroxytryptamine receptor 2A (Mus musculus), P35363. CHO-K1 mHTR2A beta-arrestin complementation; percent of 30 µM serotonin response. activation, % at 7.6 µM. hit rate 0.66% among 360,000. AID 624169, 2012;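 active = activation above a run cutoff, the mean activation of all tested compounds plus 3 SD, cut at about 14% in these data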
CCR6 antag = CCR6 receptor antagonists, primary screen, cell-based, CHO-K1, luminescence, beta-arrestin, uHTS | C-C chemokine receptor type 6 (Homo sapiens), P51684 | CHO-K1 CCR6 PathHunter beta-arrestin, CCL20-stimulated | inhibition, % at 20 µM | hit rate 0.49% among 340,000 | AID 493098, 2011;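 active = compounds whose inhibition of the agonist-driven luminescence signal at 20 µM reaches about 50%, limit read from the data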;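 note: cells stimulated with CCL20 at 14 nM final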
Target sequence (P51684 whole entry, looked up): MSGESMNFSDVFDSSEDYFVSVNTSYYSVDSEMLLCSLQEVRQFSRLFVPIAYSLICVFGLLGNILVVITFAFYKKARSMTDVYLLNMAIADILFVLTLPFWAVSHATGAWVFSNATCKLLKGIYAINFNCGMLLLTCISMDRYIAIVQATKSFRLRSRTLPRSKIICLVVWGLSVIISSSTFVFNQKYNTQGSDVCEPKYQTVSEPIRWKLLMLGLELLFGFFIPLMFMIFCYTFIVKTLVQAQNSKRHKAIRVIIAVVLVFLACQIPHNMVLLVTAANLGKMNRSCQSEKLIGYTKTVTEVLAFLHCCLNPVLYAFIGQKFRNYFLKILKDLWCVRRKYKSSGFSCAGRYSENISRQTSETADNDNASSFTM
APJ ag = agonists of human apelin receptor APJ, primary screen, CHO-K1 cells, PathHunter beta-arrestin, luminescence | 0% DMSO wells, 100% apelin | AID 2520, 2010 | hit rate 0.11% among 330,000 | P35414 | activation, % at 20 µM;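 active = activation more than six SD over the plate average, tested at 20 µM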
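Assay system – PathHunter CHO-K1 APJ (AGTRL-1) beta-arrestin reporter cells · Compound – one dose, 20 µM compound, 1% DMSO · Timing – compound 90 min 25 °C, reagent 1 h · Measured by – luminescence from split beta-galactosidase complementation, Galacton Star/Emerald II substrate · Measure – beta-arrestin recruitment to APJ as agonist activity, luminescent signal · Benchmarks – DMSO vs Apelin-13 10 nM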
EBI2 antag conf = EBI2 antagonist hit retest, beta-arrestin, confirmation, cell-based, single concentration, luminescence, 7a,25-OHC stimulation; 7a,25-OHC antagonism; shares compounds with EBI2 antag; inhibition, % at 5 µM; hit rate 29% among 2,400;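 active = inhibition of at least 50%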
EBI2 ag = EBI2 agonist activity of antagonist hits, confirmation, counter-screen for EBI2 antagonist project, cell-based, single concentration, agonist mode, luminescence. activation, % at 5 µM. AID 652000, 2013. EBI2-expressing cells, 60 min; 0% vehicle, 100% 7α,25-dihydroxycholesterol control. shares compounds with EBI2 antag. 2,400 tested, under 10 active;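 active = activation of at least 50%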
bGal cs = E. coli beta-galactosidase enzyme inhibition, confirmation, counter-screen for EBI2 antagonist project, biochemical, luminescence, single concentration; shares compounds with EBI2 antag; purified beta-galactosidase, luminescent Galacton Star, 15 min; inhibition, % at 5 µM; hit rate 1% among 2,400;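 active = replicate-average signal at least 3 plate SD below neutral wells, shown as high inhibition, flagging enzyme-inhibiting false positives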;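 note: higher means stronger loss of beta-gal luminescence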
Of the large screens only hits and unclear results are named; the others gave an inactive call (follow-up assays come after a bar, where shown). Compounds with a hit are over-represented: about 2.1% of the library has one in this group of screens.

CC(C)N1CCN(c2ccc(O)cc2)CC1	none (no result: APJ antagonist, APJ ag)
c1ccc(C2(N3CCCCC3)CCCCC2)cc1	none
CCOc1ccc2nc(N=Nc3c(O)[nH]c(=O)[nH]c3=O)sc2c1	none
COC(=O)C1=C(c2ccccc2OCc2ccccc2)C[C@@H]2CC[C@H]1N2C(=O)NCCOc1ccccc1	none
COC(=O)C1=C(c2ccc(-c3ccccc3)c(F)c2)C[C@@H]2CC[C@H]1N2C(=O)NCCc1ccccc1	EBI2 antag 44 | EBI2 antag conf inactive | EBI2 ag inactive | bGal cs inactive
CN(C)CCNC(=O)c1cccn(Cc2cc(C(F)(F)F)cc(C(F)(F)F)c2)c1=O	none
N/C(=N/[N+](=O)[O-])N1CCN(C(=O)c2ccc(Cl)cc2)CC1	none
COC(=O)C1=C(c2ccc(-c3ccccc3)c(F)c2)C[C@@H]2CC[C@H]1N2C(=O)NCCOc1ccc(OC)cc1	EBI2 antag 54 | EBI2 antag conf inactive | EBI2 ag inactive | bGal cs inactive
N#Cc1ccc(OCC(=O)N2CCN(Cc3ccc4c(c3)OCO4)CC2)cc1	none
O=C(COc1ccc(Cl)cc1)N1CCN(Cc2ccccc2)CC1	EBI2 antag 91 | EBI2 antag conf 66 | EBI2 ag inactive | bGal cs inactive
O=C(COc1ccccc1)N1CCN(CC2CC=CCC2)CC1 (stereo not given)	EBI2 antag 68 | EBI2 antag conf inactive | EBI2 ag inactive | bGal cs inactive
CN(C)c1ccc(/C=C/C=C/c2sc3ccccc3[n+]2C)cc1	none
COC(=O)C1=C(c2ccc(F)cc2OCc2ccccc2)C[C@@H]2CC[C@H]1N2C(=O)NCCOc1ccc(OC)cc1	EBI2 antag 48 | EBI2 antag conf inactive | EBI2 ag inactive | bGal cs inactive
O=[N+]([O-])c1ccc2nc(N3CCNCC3)ccc2c1	none (no result: CXCR6 inh, EBI2 antag, m5-HT2A agonist)
Cc1nc2cc(C(F)(F)F)ccc2n1C1CCN(Cc2nnnn2CCc2ccccc2)CC1	EBI2 antag 37 | EBI2 antag conf inactive | EBI2 ag inactive | bGal cs inactive
COc1ccc(OCC(=O)N2CCN(Cc3ccc(SC)cc3)CC2)cc1	EBI2 antag 71 | EBI2 antag conf 50 | EBI2 ag inactive | bGal cs inactive
Cc1cc(Cl)ccc1OCC(=O)O	none
COc1ccc(C(=O)N/N=C/C23CC[C@@H](O)CC2(O)CC[C@@H]2[C@@H]3CCC3(C)C(C4=CC(=O)OC4)CCC23O)cc1 (stereo not given in full)	none
Cc1ccc(OCC(=O)N2CCN(Cc3ccc4c(c3)OCO4)CC2)cc1	EBI2 antag 88 | EBI2 antag conf 61 | EBI2 ag inactive | bGal cs inactive
Cc1ccc(O)c(C(=O)c2cc(C(=O)NCc3ccccc3)c(=O)n(Cc3ccccc3)c2)c1	EBI2 antag 42 | EBI2 antag conf inactive | EBI2 ag inactive | bGal cs inactive
COc1cc(OC)c(OC)cc1CN1CCN(C(=O)COc2ccc3ccccc3c2)CC1	EBI2 antag 71 | EBI2 antag conf inactive | EBI2 ag inactive | bGal cs inactive
O=C(COc1ccc(Cl)cc1)N1CCN(C2CCCC2)CC1	EBI2 antag 89 | EBI2 antag conf 67 | EBI2 ag inactive | bGal cs inactive
COc1ccc(C(=O)OCC2CN2c2cccc([N+](=O)[O-])c2)cc1 (stereo not given)	none (no result: APJ antagonist, CCR6 antag, APJ ag)
CCOC(=O)c1cncn1[C@@H](C)c1ccccc1	EBI2 antag 56 | EBI2 antag conf inactive | EBI2 ag inactive | bGal cs inactive
COc1cccc(CN2CCN(C(=O)COc3ccc4ccccc4c3)CC2)c1	EBI2 antag 95 | EBI2 antag conf 74 | EBI2 ag inactive | bGal cs inactive
O=C1NC(=O)[C@]2(Cc3ccccc3N3CCN(c4ccccc4)CC32)C(=O)N1c1ccccc1 (stereo not given in full)	none
COC(=O)C1=C(c2ccccc2OCc2ccccc2)C[C@@H]2CC[C@H]1N2C(=O)NCc1ccc(Cl)cc1	EBI2 antag 44 | EBI2 antag conf inactive | EBI2 ag inactive | bGal cs inactive
CC(NCc1ccccc1Cl)C(O)c1ccccc1 (stereo not given)	none
CN1C(=O)C[N+]([O-])=C(c2ccccc2)c2cc(Cl)ccc21	none (no result: APJ antagonist, APJ ag)
Clc1ccc(N2CCN(Cc3ccccc3Cl)CC2)cc1	none
O=c1c2ccccc2nc(-c2ccccc2Cl)n1-c1cccc(O)c1	none
O=C(NCC1=C(c2cccc3ccccc23)C[C@@H]2CC[C@H]1N2Cc1ccco1)c1cccs1	none (no result: APJ antagonist, CCR6 antag, APJ ag)
Cc1ccc(N(C)C(=O)Oc2ccc(C(=O)c3ccc(Cl)cc3)cc2)cc1	EBI2 antag 78 | EBI2 antag conf inactive | EBI2 ag inactive | bGal cs inactive
CCC(=NCCc1c[nH]c2ccccc12)c1c(O)n(-c2ccc(C)cc2)c(=O)[nH]c1=O	none
Cc1ccc(OCC(=O)N2CCN(Cc3ccc([N+](=O)[O-])cc3)CC2)cc1	EBI2 antag 94 | EBI2 antag conf 71 | EBI2 ag inactive | bGal cs inactive
CCOC(=O)[C@]12Cc3cc(OC)ccc3[C@H]1N(Cc1ccccc1)C(=O)c1cc(F)c(F)cc12	EBI2 antag 40 (no result: APJ antagonist, APJ ag) | EBI2 antag conf inactive | EBI2 ag inactive | bGal cs inactive
O=C(C1CCN(c2nc3ccc(Br)cc3s2)CC1)N1CCC2(CC1)OCCO2	EBI2 antag 56 | EBI2 antag conf inactive | EBI2 ag inactive | bGal cs inactive
C=CC[C@@H](C)CC(=O)C(CCCN=[N+]=[N-])SOOc1ccccc1 (stereo not given in full)	none
Cc1ccc(OCC(=O)N2CCN(CC3CC4C=CC3C4)CC2)cc1 (stereo not given)	EBI2 antag 84 | EBI2 antag conf 62 | EBI2 ag inactive | bGal cs inactive
COc1ccc(OCC(=O)N2CCN(Cc3ccc4c(c3)OCO4)CC2)cc1	EBI2 antag 86 | EBI2 antag conf 59 | EBI2 ag inactive | bGal cs inactive
